For this assay, the system named is FKBP12^F36V-PTPN2 H1975 cells. Put plainly: Cell viability by CellTiter-Glo, FKBP12F36V-PTPN2 H1975. The class given is cell-based. To be noted: read-out: IC50, cell viability; 6 days. Put shortly:
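H1975 cells lentivirally transduced to express Flag-FKBP12F36V-PTPN2 (TC45 short isoform) were seeded at 3000 cells/well in full medium for 24 h. They were then treated with test compound at a range of concentrations under serum-free conditions for 4 or 6 days. Viability was measured by CellTiter-Glo luminescence and normalised to DMSO controls. Three replicates, mean and SD.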
Background: ATP-based viability assays read luminescence as a measure of living cells.

In general, IC50 refers to the midpoint of a concentration-inhibition curve. As for `CN(C)C/C=C/C(=O)Nc1cc2c(Nc3ccc(F)c(Cl)c3)ncnc2cc1O[C@H]1CCOC1` [afatinib], the IC50 came to 2.11 µM.

These data come from publication PMC10971414 (Science Advances, 2024).
